Screening data as filed in PubChem BioAssay.
A selection: hits, their analogues and other compounds. The true share with any hit is near 2%.
PKD1 inh – blocks activity of human protein kinase D1. Q15139. PKD1 kinase fluorescence polarization assay. inhibition, % (no concentration beside the values). 200,000 tested, 0.056% active. AID 797
Runt-SMMHC FRET – inhibitors of human RUNX1 Runt domain binding to CBFb-SMMHC. Q01196+Q13951. Cerulean-Runt/Venus-CBFb-SMMHC FRET ratio 530/480, 1 h. inhibition, % at 20 µM. 220,000 tested, 0.74% active;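 active = mean inhibition across duplicate retests at 20 µM reaching about 50%, limit read from the data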;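 note: 0% = DMSO wells and 100% = wells with excess untagged CBFb-SMMHC; inhibitors lower the FRET ratio by blocking Runt binding to CBFb-SMMHC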
EBV gp42 block – blocks Epstein-Barr virus glycoprotein 42 binding; Fluorescence polarization binding assay, mP read-out; inhibition, % (tested at 21.74 µM); 220,000 tested, 0.42% active
Runt-CBFb FRET – Runt domain-CBFb interaction inhibition. Cerulean-Runt/Venus-CBFb FRET ratio 530/480, 1 h. inhibition, % at 20 µM. 220,000 tested, 0.46% active. Q01196+Q13951. AID 1496;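 active = inhibition over about 50% at 20 µM in the single-dose screen, limit read from the data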;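 note: 0% = DMSO wells and 100% = excess unlabeled CBFb competitor control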
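Buffer or medium: Tris pH 7.5 buffer with BSA. Assay system: Cerulean-labeled Runt domain protein. Amount: each fluorescent fusion protein 100 nM. Read-out basis: loss of energy transfer signal. Incubation: 1 h compound exposure, room temperature. Probe or stimulus: Venus-CBFb binding partner, 100 nM. Detection: FRET, excitation 422 nm, emission at 530 and 480 nm.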
MEX-5 binding – C. elegans MEX-5 TCR-2 RNA binding activity. MEX-5/FITC-TCR2 RNA binding, fluorescence polarization; hits give low values. activity score (negative = inhibition of binding), % at 10 µM. 300,000 tested, 0.38% active. AID 1832;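 active = inhibition past about -25% in most replicates, and total fluorescence under double the plate's negative control median, limit read from the data; inconclusive = replicates evenly split on the limit, or fluorescence at least double controls; inactive = too little inhibition in most replicates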;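 note: 0% = DMSO and -100% = 5 µM competing unlabeled TCR2 RNA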
Target sequence (Q9XUB2 whole entry, looked up): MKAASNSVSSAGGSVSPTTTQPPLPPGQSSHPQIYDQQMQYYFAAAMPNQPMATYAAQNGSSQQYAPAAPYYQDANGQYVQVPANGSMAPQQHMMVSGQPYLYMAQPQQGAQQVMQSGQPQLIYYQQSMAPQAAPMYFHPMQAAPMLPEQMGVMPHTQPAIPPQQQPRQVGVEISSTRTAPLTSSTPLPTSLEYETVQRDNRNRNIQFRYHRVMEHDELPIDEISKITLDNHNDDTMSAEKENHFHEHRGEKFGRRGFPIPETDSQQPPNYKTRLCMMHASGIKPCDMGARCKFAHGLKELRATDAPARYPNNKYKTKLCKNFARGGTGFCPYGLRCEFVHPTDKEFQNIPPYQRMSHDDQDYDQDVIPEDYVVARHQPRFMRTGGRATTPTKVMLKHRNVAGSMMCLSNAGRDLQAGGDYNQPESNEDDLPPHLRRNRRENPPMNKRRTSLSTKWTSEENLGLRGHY
RanGTP-Impb inh – disruptors of Ran-importin-beta complex formation – biochemical, FRET, CFP-Ran, YFP-importin-beta, homogeneous, primary screen. cell-free CFP-Ran/YFP-importin-beta FRET ratio. inhibition, % (concentration not given with the values). 300,000 tested, 1.1% active;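 active = more than half of the replicate wells show a fall in the fluorescence ratio signal beyond about 16%, limit read from the data, passing the limit was not always enough; inconclusive = exactly half of the replicate wells pass the set limit; inactive = fewer than half of replicates pass the limit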;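 note: 0% = DMSO wells and 100% = Ran loaded with GDP instead of GTP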
Starred values were filed as active, the others as inactive; i = inactive; ? = inconclusive; · = not tested or not shown. Cut-off read from the data, not from the text of the source, unless noted: active = inhibition above about 50%; inactive = the rest.

SMILES	PKD1 inh	Runt-SMMHC FRET	EBV gp42 block	Runt-CBFb FRET	MEX-5 binding	RanGTP-Impb inh
Cc1ccc(S(=O)(=O)NN2C(=O)c3ccccc3NC2c2ccccn2)cc1 (stereo not drawn)	-9	0	-12	2	-8	3
CCN(CC)c1ccc(/C=C(/C#N)C(=O)NC(C)C)o1	2	-2	-306	-5	?	-2
COc1cc2ccccc2cc1C(=O)Nc1sc2c(c1C(N)=O)CCN(C(C)C)C2	·	·	·	·	1	47*
O=C(N/N=C/c1cc2c3c(c1O)CCCN3CCC2)c1ccccc1O	-2	-34	24	-17	-2	-7
CCOC(=O)c1c(NC(=O)c2ccc(S(=O)(=O)N3CCOCC3)cc2)sc2c1CCN(C(C)C)C2	·	·	·	·	-4	7
Cc1cc(CNC(=O)COc2ccccc2)c2ccccc2n1	-10	-1	-15	2	-2	1
CC1CC(C)CN(S(=O)(=O)c2ccc3c(c2)NC(=O)C(C)C(=O)N3)C1 (stereo not drawn)	·	·	·	·	3	-1
COc1cc2c(cc1C1C(C#N)=C(N)OC3=C1C(=O)CC(C)(C)C3)OCO2 (stereo not drawn)	·	·	·	·	0	-2
Cc1ccc(S(=O)(=O)c2cc3c(=O)n4ccccc4nc3n(CCCN3CCOCC3)c2=N)cc1C	·	·	·	·	-1	135*
Cc1cc(C)nc(SCC(=O)NC2=NN=C(c3ccc(Br)cc3)CS2)n1	-2	36	-8	·	-1	38*
C/C(CC(=O)Nc1cc(C)ccn1)=N\NC(=O)c1cccc(F)c1	·	·	·	·	1	-1
CN1CCC=C(C(=O)N2c3ccccc3Sc3ccc(Cl)cc32)C1	·	4	-21	1	1	1
CC1=C(C#N)C(C)C2=C(CC(C)(C)CC2=O)N1 (stereo not drawn)	-7	50*	-14	22	-1	5
CCOC(=O)c1cc2c(=O)n3ccccc3nc2n(C(C)C)c1=NC(=O)c1c(-c2c(F)cccc2Cl)noc1C	-1	63*	-9	101*	2	90*
Nc1n[nH]c2cc(=O)n(-c3ccc(Cl)cc3)nc12	-1	54*	10	18	-18	77*
Cc1cccc(C(=O)Nc2ccc(C(=O)N/N=C/c3ccco3)cc2)c1	·	·	·	·	-1	-21
O=C(CN1C(=O)c2ccccc2C1=O)Nc1cccc([N+](=O)[O-])c1	-2	6	-4	0	2	21*
COc1ccc(Cn2c(=N)c(C(=O)NC3CCCCC3)cc3c(=O)n4ccccc4nc32)cc1	·	·	·	·	-3	28*
CC(C)(C)n1nc2c(c1NC(=O)Cc1ccccc1)CS(=O)(=O)C2	-6	-1	-11	-1	·	·
O=C(O)[C@@H]1CCCN1C(=O)CCc1c[nH]c2ccccc12	·	·	·	·	-1	-1
Cc1nn2c3c(cnc2c1-c1ccc(Cl)cc1)C(=O)CC(c1ccco1)C3 (stereo not drawn)	·	-186	·	-101	-4	19*
Cc1cc(=O)[nH]c(Nc2cccc(C(F)(F)F)c2)n1	0	-4	-14	-2	1	5
COc1cccc2cc(CC(=O)c3ccccc3)c(=O)oc12	·	·	·	·	0	-1
CCN1C(=O)/C(=C2\C=Cc3cc(C)ccc3N2CC)OC1=S	-8	34	4	17	1	6
CCCn1c(-c2cccs2)nc2nc3ccccc3nc21	-6	131*	-1	40	0	5
SMILES	PKD1 inh	Runt-SMMHC FRET	EBV gp42 block	Runt-CBFb FRET	MEX-5 binding	RanGTP-Impb inh
COC(=O)c1ccc(C(=O)OC)c(NC(=S)N2CCN(C)CC2)c1	-7	21	13	12	0	32*
O=C(C1CCCCC1)N1CCN(C(=O)C2CCCCC2)CC1	-1	0	19	-2	2	-8
O=[N+]([O-])c1ccc(-c2cn3nc(-c4ccccc4)c(-c4ccccc4)nc3n2)cc1	·	81	111*	-130	-17	42*
CCOC(=O)c1c(NC(=O)Cc2cccs2)sc2c1CCCC2	31	-2	-2	0	-2	3
COC(=O)c1cc(S(=O)(=O)NCC2CCN(CCc3ccc(OC)cc3)CC2)c[nH]1	·	·	·	·	5	0
Cc1ccc(S(=O)(=O)NNc2ccccc2)cc1	-1	68*	-23	40	-2	-3
Cc1ccnc(SCc2cc(=O)c(OC(=O)c3ccc(Cl)c([N+](=O)[O-])c3)co2)n1	-2	-9	0	3	1	3
CCCN(CCC)S(=O)(=O)c1ccc(C(=O)OCCN2C(=O)c3cccc4c(N5CCOCC5)ccc(c34)C2=O)cc1	-6	-31	135*	-322	?	i
Cc1ccc(C(=O)CSc2ncnc3ccccc23)o1	9	78*	-8	40	-4	·
CNC(=O)/C(C#N)=C/c1cn(CC(=O)NCc2ccco2)c2ccccc12	-4	1	-1	1	0	2
CCCCn1c(=NC(=O)c2cccnc2)c(C#N)cc2c(=O)n3cccc(C)c3nc21	19	58*	35	124*	-9	107*
CC1=CC(c2ccccc2)n2nc(NS(=O)(=O)c3ccc(C)cc3)nc2N1 (stereo not drawn)	-3	85*	7	35	·	·
O=C(NNc1cc(N2CCOCC2)nc(N2CCOCC2)n1)c1ccc([N+](=O)[O-])cc1	-9	3	-25	3	-1	63*
O=C(COc1ccc(Br)cc1)NCCN1CCCC1	·	·	·	·	-1	2
Cc1cc(C)c(C)c(S(=O)(=O)NCCN2CCOCC2)c1C	·	·	·	·	1	-3
Cc1ccc(O)c(Nc2c3ccccc3nc3ccccc23)c1	·	·	·	·	-2	24*
CCOC(=O)Cn1c(=O)c(-c2cc(Br)ccc2N)nc2ccccc21	·	-69	60*	-30	-38*	-3
c1ccc(C2=NNC(c3ccccn3)=NN2)nc1	·	·	·	·	-36*	1
O=C(CN1CCc2ccccc2C1)c1cccs1	-4	0	0	1	-1	25*
CCN(CC)C(=O)c1sc2nc(-c3cccs3)cc(-c3cccs3)c2c1N	·	-125	47	1	-33*	-17
Nc1cccc2c1C(=O)N(C(=O)c1ccc(S(=O)(=O)N3CCCCCC3)cc1)C2=O	3	58*	-8	12	0	11
O=C(NC(=S)Nn1cnnc1)c1ccccc1Br	·	-6	-23	22	-1	3
CC(=O)c1c(N2CCN(CCO)CC2)nc(=S)n(-c2ccccc2)c1C	4	92*	1	65*	-3	62*
Cc1[nH]nc(NNC(=O)c2ccccc2)c1[N+](=O)[O-]	·	-1	-3	1	-83*	4
C=CCn1c(=O)/c(=C/c2cc(OC)c(OC)c(OC)c2)s/c1=C(/C#N)c1nc2ccccc2n1C	-14	-218	96*	-74	?	?
CCCCn1c(=NC(=O)c2ccco2)c(C(=O)OCC)cc2c(=O)n3ccccc3nc21	-14	46	-23	10	1	-3
CCCCn1c(=NC(=O)c2ccco2)c(C(=O)OCC)cc2c(=O)n3cccc(C)c3nc21	·	82*	-12	10	-4	123*
COCCN1CCN(C(=O)c2cc(COc3cncc(Cl)c3)on2)CC1	·	·	·	·	4	0
